Source: ChEMBL document CHEMBL3351651 (Bioorg Med Chem, 2014)

Columns and labels:
Mus musculus [1] = test: Hypolipidiemic activity in tyloxapol-induced ICR mouse hyperlipidemic model assessed as increase in serum HDL-cholesterol level at 17 mg/kg, ip after 24 hrs; type: functional; conditions: route intraperitoneal
Outline: (§1)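 Male ICR mice (25–30 g) were kept at 24 °C with a 12 h light/dark cycle on standard pellet diet with free water. Hyperlipidemia was induced with tyloxapol (400 per table) and test agents were given ip. After 24 h, retro-orbital blood was centrifuged and serum TC, HDL-C and TG were measured. LDL-C was calculated by the Friedewald equation. Assays were run in duplicate; values are means of 6 mice.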

Mus musculus [2] = test: Hypolipidemic activity in tyloxapol-induced ICR mouse hyperlipidemic model assessed as reduction in serum triglyceride level at 17 mg/kg, ip after 24 hrs; type: functional; parameters: scale not given: the % may be the effect or the level left; conditions: route intraperitoneal; outline: as §1
Mus musculus [3] = test: Hypolipidiemic activity in tyloxapol-induced ICR mouse hyperlipidemic model assessed as reduction in serum cholesterol level at 17 mg/kg, ip after 24 hrs; type: functional; parameters: scale not given: the % may be the effect or the level left; conditions: route intraperitoneal; outline: as §1
Mus musculus [4] = test: Hypolipidiemic activity in tyloxapol-induced ICR mouse hyperlipidemic model assessed as reduction in serum LDL-cholesterol level at 17 mg/kg, ip after 24 hrs; type: functional; parameters: scale not given: the % may be the effect or the level left; conditions: route intraperitoneal; outline: as §1
Mus musculus [5] = test: Hypolipidiemic activity in tyloxapol-induced ICR mouse hyperlipidemic model assessed as reduction in serum triglyceride level at 100 mg/kg, ip after 24 hrs; type: functional; parameters: scale not given: the % may be the effect or the level left; conditions: route intraperitoneal
Mus musculus [6] = test: Hypolipidiemic activity in tyloxapol-induced ICR mouse hyperlipidemic model assessed as reduction in serum cholesterol level at 25 mg/kg, ip after 24 hrs; type: functional; parameters: scale not given: the % may be the effect or the level left; conditions: route intraperitoneal
Mus musculus [7] = test: Hypolipidiemic activity in tyloxapol-induced ICR mouse hyperlipidemic model assessed as reduction in serum triglyceride level at 25 mg/kg, ip after 24 hrs; type: functional; parameters: scale not given: the % may be the effect or the level left; conditions: route intraperitoneal
Mus musculus [8] = test: Hypolipidiemic activity in tyloxapol-induced ICR mouse hyperlipidemic model assessed as increase in serum HDL-cholesterol level at 100 mg/kg, ip after 24 hrs; type: functional; conditions: route intraperitoneal
Mus musculus [9] = test: Hypolipidiemic activity in tyloxapol-induced ICR mouse hyperlipidemic model assessed as reduction in serum LDL-cholesterol level at 25 mg/kg, ip after 24 hrs; type: functional; parameters: scale not given: the % may be the effect or the level left; conditions: route intraperitoneal
Mus musculus [10] = test: Hypolipidiemic activity in tyloxapol-induced ICR mouse hyperlipidemic model assessed as reduction in serum cholesterol level at 50 mg/kg, ip after 24 hrs; type: functional; parameters: scale not given: the % may be the effect or the level left; conditions: route intraperitoneal
Mus musculus [11] = test: Hypolipidiemic activity in tyloxapol-induced ICR mouse hyperlipidemic model assessed as reduction in serum LDL-cholesterol level at 100 mg/kg, ip after 24 hrs; type: functional; parameters: scale not given: the % may be the effect or the level left; conditions: route intraperitoneal
Mus musculus [12] = test: Hypolipidiemic activity in tyloxapol-induced ICR mouse hyperlipidemic model assessed as reduction in serum LDL-cholesterol level at 50 mg/kg, ip after 24 hrs; type: functional; parameters: scale not given: the % may be the effect or the level left; conditions: route intraperitoneal
Mus musculus [13] = test: Hypolipidiemic activity in tyloxapol-induced ICR mouse hyperlipidemic model assessed as increase in serum HDL-cholesterol level at 50 mg/kg, ip after 24 hrs; type: functional; conditions: route intraperitoneal
Mus musculus [14] = test: Hypolipidiemic activity in tyloxapol-induced ICR mouse hyperlipidemic model assessed as increase in serum HDL-cholesterol level at 25 mg/kg, ip after 24 hrs; type: functional; conditions: route intraperitoneal
Mus musculus [15] = test: Hypolipidiemic activity in tyloxapol-induced ICR mouse hyperlipidemic model assessed as reduction in serum triglyceride level at 50 mg/kg, ip after 24 hrs; type: functional; parameters: scale not given: the % may be the effect or the level left; conditions: route intraperitoneal
Mus musculus [16] = test: Hypolipidiemic activity in tyloxapol-induced ICR mouse hyperlipidemic model assessed as reduction in serum cholesterol level at 100 mg/kg, ip after 24 hrs; type: functional; parameters: scale not given: the % may be the effect or the level left; conditions: route intraperitoneal
[17] = Metabolic stability in presence of alpha-chymotrypsin (unknown origin) assessed as retention time by HPLC analysis; type: ADME; conditions: human
[18] = Metabolic stability in presence of pepsin (unknown origin) assessed as retention time by HPLC analysis; type: ADME; conditions: human, isolated protein

Compound | Activity (Mus musculus [1]) [%] | Activity (Mus musculus [2]) [%] | Activity (Mus musculus [3]) [%] | Activity (Mus musculus [4]) [%] | Activity (Mus musculus [5]) [%] | Activity (Mus musculus [6]) [%] | Activity (Mus musculus [7]) [%] | Activity (Mus musculus [8]) [%] | Activity (Mus musculus [9]) [%] | Activity (Mus musculus [10]) [%] | Activity (Mus musculus [11]) [%] | Activity (Mus musculus [12]) [%] | Activity (Mus musculus [13]) [%] | Activity (Mus musculus [14]) [%] | Activity (Mus musculus [15]) [%] | Activity (Mus musculus [16]) [%] | Retention_time [17] [min] | Retention_time [18] [min] | Retention time [17] [min]
CCC(C)(C)C(=O)O[C@H]1C[C@@H](C)C=C2C=C[C@H](C)[C@H](CC[C@@H]3C[C@@H](O)CC(=O)O3)[C@H]21 [SIMVASTATIN] | 292.2 | -57 | -63.46 | -84.31 | – | – | – | – | – | – | – | – | – | – | – | – | – | – | –
CCCc1cc(OC)c(OCC(=O)OC)cc1O | – | – | – | – | -71.38 | -79.77 | -84.13 | 50.85 | -89.32 | -80.21 | -81.23 | -87.97 | 57.63 | 91.53 | -81.93 | -74.02 | – | – | –
CCCCc1cc(OC)c(OCC(=O)OC)cc1O | – | – | – | – | -82.75 | -70.62 | -20.46 | 89.83 | -77.77 | -59.46 | -89.51 | -62.75 | -3.39 | 11.86 | -49.82 | -79.95 | 13.8 | 13.81 | –
CCC(=O)c1cc(OC)c(OC)cc1O | – | – | – | – | -80.92 | -81.69 | -80.09 | 40.68 | -86.72 | -81.95 | -88.35 | -87.68 | 16.95 | 6.78 | -81.01 | -81.43 | – | – | –
CCCC(=O)c1cc(OC)c(OC)cc1O | – | – | – | – | -79.36 | -74.28 | -69.54 | 8.47 | -80.65 | -81.4 | -88.74 | -87.97 | 30.51 | 33.9 | -77.25 | -83.26 | 13.83 | 13.84 | –
CCc1cc(OC)c(OCC(=O)OC)cc1O | – | – | – | – | -75.87 | -79.08 | -72.94 | -3.39 | -86.14 | -69.22 | -82.58 | -75.26 | 28.81 | 40.68 | -59.63 | -78.2 | 7.78 | 7.78 | –
COc1cc(O)c(C(C)=O)cc1OC | – | – | – | – | -82.11 | -71.84 | -59.63 | 55.93 | -76.23 | -80.09 | -87.68 | -87.01 | 44.07 | -4.75 | -80.92 | -80.12 | 8.58 | 8.57 | –
CCCC(=O)c1cc(OC)c(OCC(=O)OC)cc1O | – | – | – | – | -73.58 | -78.38 | -73.12 | 35.59 | -84.7 | -49.26 | -79.4 | -54.28 | 20.34 | 30.51 | -27.8 | -73.23 | 13.18 | 13.16 | –
COC(=O)COc1cc(O)c(C(C)=O)cc1OC | – | – | – | – | -51.38 | -74.72 | -28.62 | 13.56 | -81.62 | -72.71 | -85.76 | -76.9 | 1.69 | 8.47 | -74.77 | -75.33 | 8.68 | 8.67 | –
CCC(=O)c1cc(OC)c(OCC(=O)OC)cc1O | – | – | – | – | -75.41 | -68.18 | -59.82 | 45.76 | -72.18 | -66.87 | -81.33 | -76.03 | 66.1 | -3.39 | -31.93 | -74.46 | – | – | –
CCCCc1cc(OC)c(OC)cc1O | – | – | – | – | -83.94 | -70.1 | -82.57 | 23.73 | -74.78 | -67.04 | -74.69 | -70.93 | 11.86 | 23.73 | -79.17 | -70.1 | 12.44 | 12.45 | –
CCc1cc(OC)c(OC)cc1O | – | – | – | – | -81.65 | -67.13 | -76.79 | 71.19 | -72.47 | -73.41 | -83.93 | -78.34 | 25.42 | 33.9 | -86.97 | -75.85 | – | 6.95 | 6.94
CCCc1cc(OC)c(OC)cc1O | – | – | – | – | -77.98 | -71.84 | -82.75 | 15.25 | -78.15 | -66.7 | -73.63 | -71.61 | 25.42 | 49.15 | -73.85 | -69.22 | – | – | –
